High-throughput results deposited in PubChem BioAssay by several laboratories.
Hits are enriched below; roughly 4.6% of the tested compounds scored in any of these assays.
NF-kB expr up: compounds increasing NF-kB expression in human neuronal cells; AID 1239; hit rate 1.6% among 190,000; fold change at 12.5 µM; NF-kB reporter expression; active compounds read high; in the data active = fold change above about 3.3
p97 ATPase inh: human p97 ATPase inhibition | P55072 | hit rate 0.42% among 220,000 | inhibition, % at 8 µM | recombinant p97 ATPase, Kinase-Glo ATP luminescence, 3 h; in the data active = inhibition above about 15%;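 also: 0% = DMSO vehicle and 100% = wells lacking enzyme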
Mdm2 ligase inh: inhibitors of human Mdm2 E3 ubiquitin ligase; cell-based MDM2 ubiquitination luciferase reporter, 2 h; 0 = plate control, 100 = twice control, blank-subtracted; AID 1230; Q00987; signal enhancement, % at 5 µM; hit rate 0.11% among 210,000;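 active = signal enhancement of 30% or more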;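 also: luminescence tracks abundance of the self-degrading MDM2-luciferase fusion protein; higher signal means inhibition of MDM2 E3 ligase activity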
Target sequence (Q00987 whole entry, looked up, the tested form may be a part): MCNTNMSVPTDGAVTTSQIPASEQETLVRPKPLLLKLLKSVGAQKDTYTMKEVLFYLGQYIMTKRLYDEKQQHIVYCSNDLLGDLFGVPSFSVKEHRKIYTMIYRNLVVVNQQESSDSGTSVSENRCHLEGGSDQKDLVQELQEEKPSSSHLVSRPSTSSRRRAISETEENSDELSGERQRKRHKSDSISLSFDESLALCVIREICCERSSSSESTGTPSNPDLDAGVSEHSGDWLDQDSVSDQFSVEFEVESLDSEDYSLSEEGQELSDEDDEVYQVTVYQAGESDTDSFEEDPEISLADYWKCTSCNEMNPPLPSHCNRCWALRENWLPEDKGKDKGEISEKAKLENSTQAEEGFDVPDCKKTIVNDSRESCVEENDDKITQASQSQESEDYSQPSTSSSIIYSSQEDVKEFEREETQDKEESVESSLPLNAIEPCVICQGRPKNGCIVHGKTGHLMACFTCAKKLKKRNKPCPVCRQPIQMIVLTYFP
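Test system: stable mammalian line carrying autodegrading MDM2–luciferase fusion reporter; quantity: 2000 cells in each well; times: 4 h cell settling then 2 h compound exposure, 37 °C; detection: luminescence with SteadyLite reagent, 15 min at room temperature; evaluation: percent signal gain over controls, blank-subtracted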
Wee1 degr inh: blocks degradation of human Wee1 kinase; hit rate 1.2% among 220,000; reporter increase, % at 5 µM; AID 1321; P30291; HeLa Luc-Wee1K328M stability, luciferase luminescence; 100% = proteasome inhibitor MG132 effect;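 active = activation above the mean of all tested compounds plus 3 SD, set per screening run, cut at about 8.8% in these data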;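 also: cells exposed to compound for 20 h before luminescence read; 0% = DMSO alone and 100% = MG132 at 30 µM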
APP 5'UTR act: activates APP 5'UTR luciferase reporter; SH-SY5Y APP 5'UTR luciferase reporter, luminescence; zero percent = DMSO vehicle wells; activation, % at 2 µM; hit rate 1% among 190,000;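 active = activation above a set limit, based on mean plus 3 SD of controls, cut at about 140% in these data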
STAT1 act: STAT1 signaling activation | NIH 3T3 STAT1-luciferase reporter, IFN-gamma, luminescence; 100% = IFN-gamma alone, no compound | activation (% of control), % at 5.5 µM | hit rate 2.6% among 200,000;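 active = activation above the screen-wide mean activation plus 3 SD, cut at about 130% in these data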;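 also: raw ratio to IFN-gamma control signal so 100% means no change and 0% no light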
Active calls of the source: *; . = no result given.

SMILES	NF-kB expr up	p97 ATPase inh	Mdm2 ligase inh	Wee1 degr inh	APP 5'UTR act	STAT1 act
CC(CCc1ccccc1)NC(=O)CN1CCSc2ccccc21 (centres undefined)	1	-4	-5	-2	20	90
O=C(CSc1nccn1-c1ncc(C(F)(F)F)cc1Cl)c1ccc(Cl)cc1	0.67	6	-11	-2	-12	133*
COCCCn1c(SCc2nnc(-c3ccccc3)o2)nc2sc3c(c2c1=O)CCC3	1.2	-3	-5	1	-16	100
CC(C)(C)c1cc(C(=O)N2CCN(c3ncccn3)CC2)ccn1	4.8*	4	-14	1	4	96
O=C(N/N=C/c1cccc(F)c1)c1c(O)c2c([nH]c1=O)CCCC2	1.2	5	1	0	142*	103
Cc1ccc(C2C=NN(c3ccccc3)C2=O)cc1 (centres undefined)	1.1	7	-1	4	31	110
Cc1nc(CNC(=O)CC2C(=O)NCCN2Cc2ccoc2)nc2c1CCCC2 (centres undefined)	.	3	-10	-1	.	.
COc1cc(C(c2c(C)[nH][nH]c2=O)c2c(C)[nH][nH]c2=O)ccc1OCc1ccc([N+](=O)[O-])cc1	3.8*	1	0	4	.	111
CCOC(=O)c1sc2nc(Cc3ccc(Cl)cc3)[nH]c(=S)c2c1C	0.99	2	-9	0	23	99
Cc1ccc(NC(=O)c2nnn(-c3cc(C)cc(C)c3)c2N)cc1	1.5	0	-12	-2	27	129*
Cc1c(C(=O)Nc2nc3ccccc3[nH]2)oc2ccccc12	8.1*	3	-14	4	182*	162*
Fc1ccccc1/C=C/c1ccc2ccccc2n1	6.7*	-3	-64	2	196*	96
Cc1ccc(NC(=O)/C=N/OCC(=O)NCc2ccccc2Cl)cc1	.	5	-3	-1	.	.
Cc1c(C(=O)Nc2nc3ccccc3[nH]2)oc2ccc(Br)cc12	1.1	2	-11	0	40	114
CCOC(=O)CNC(=O)c1ccc(OCC(F)(F)F)cc1	0.96	-3	-10	-2	5	117
O=C(N/N=C/c1cccs1)c1c[nH]c2ccccc12	2.3	-1	-12	1	44	129*
COc1ccc(OC)c(Nc2nc(-c3cccs3)cs2)c1	1.1	7	-10	1	1	110
CC(=O)NCc1ccc(-c2nc3ccccc3s2)cc1	1.1	-7	-22	5	151*	136*
CC(C)N(C(=O)NC(=O)NCC1CCCO1)S(C)(=O)=O (centres undefined)	0.97	0	-8	9.5*	3	100
Cc1ccc2[nH]c(-c3cccc(F)c3)cc(=O)c2c1	3.8*	6	.	5	-93	121
Cc1onc(-c2ccccc2)c1C(=O)NC(=S)NNC(=O)c1cc(-c2ccc(F)cc2)n[nH]1	.	12	-10	-3	.	.
Clc1nc(CN2CCCCC2)nc2sc3c(c12)CCCC3	3.6*	3	-7	3	10	105
O=C(N/N=C/c1ccccc1)c1ccco1	.	-10	-12	8	.	.
O=C(NCc1ccco1)c1ccc([N+](=O)[O-])o1	5.6*	3	-4	4	-10	97
[O-][n+]1ccccc1SC/C=C/c1ccccc1	1.6	-4	-16	10*	10	110
SMILES	NF-kB expr up	p97 ATPase inh	Mdm2 ligase inh	Wee1 degr inh	APP 5'UTR act	STAT1 act
O=C(Nc1ccc2oc(-c3ccncc3)nc2c1)c1ccccc1	1	4	-1	-1	1	107
Cc1ccc(NC(=O)c2ccc(OC(=O)c3ccco3)cc2)cc1	2.8	-3	-4	-1	15	134*
c1ccc(-c2ccccc2-c2nc(-c3cccnc3)no2)cc1	0.86	-3	-11	2	-12	100
Cc1cc(C(=O)CSc2ccc3c(c2)OCCO3)c(C)n1C1CC1	2.5	-8	-3	-1	56	133*
O=C(O)CSc1ncnc2c1oc1ccccc12	1.1	4	-8	-1	13	104
O=C1NN=C(CSc2n[nH]c(=S)s2)CS1	1.2	13	-2	-1	-5	100
COc1cc(-c2noc(CCCC(=O)Nc3ccc(C(N)=O)cc3)n2)cc(OC)c1OC	.	4	-10	10*	.	.
C/C(=N\N1C(=O)c2ccccc2NC1c1ccccc1)c1ccccc1O (centres undefined)	1.5	4	-18	2	105	140*
